Calls of active or inactive are those of the source. No cut-off for these calls is given here.
How the values were obtained:
[1] = test system: Human immunodeficiency virus 1; test: Inhibition of HIV1 replication in human MT4 cells assessed as reduction in reverse transcriptase production at 10 uM; format: functional, organism-based
Procedure, shortened: (§1)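 MT4 cells (4 × 10^6, RPMI + 10% FBS) infected with 20,000 RT counts of NL4-3 (HeLa-transfection stock); compound added 4 hrs post-infection. Half the medium replaced every 2 days with drug-containing medium; supernatants collected every 2 days up to day 8 and assayed for RT activity (also p24 ELISA). Three independent experiments.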

[2] = molecular target: ATP-dependent RNA helicase DDX3X (Homo sapiens) (UniProt O00571); test: Inhibition of ATP dependent RNA unwinding activity of human RNA helicase DDX3
Procedure, shortened: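 Partially double-stranded RNA: 120-nt T3 transcript from KpnI-cut pBluescript hybridized (95 °C, 20 min) to complementary [α-32P]UTP-labelled T7 transcript from EcoRI-cut vector. Products resolved on 10% polyacrylamide gel, phosphorimaging.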

[3] = test system: Human immunodeficiency virus 1; test: Inhibition of HIV1 replication in human MT4 cells assessed as reduction in reverse transcriptase at 25 uM after 8 days by Western blotting; format: functional, organism-based; procedure, shortened: as §1
[4] = test system: Human immunodeficiency virus 1; test: Inhibition of HIV1 replication in human MT4 cells assessed as p24 capsid protein level at 25 uM after 8 days by ELISA; format: functional, organism-based
Procedure, shortened: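 NL4-3 virus stock made by HeLa transfection, titred by RT assay. 4 × 10^6 MT4 cells (RPMI, 10% FBS) infected with 20,000 RT counts; compound added 4 hrs post infection. Half the medium replaced every 2 days with fresh medium holding the same compound level. Supernatants taken every 2 days over 8 days for p24 ELISA. Three repeats.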

[5] = test system: Human immunodeficiency virus 1; test: Antiviral activity against HIV1 transfected in human HeLa cells assessed as reduction of p55 viral protein synthesis at 25 uM; format: functional, organism-based
Procedure, shortened: (§2)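 HeLa cells transfected with 2µg pNL4-3 proviral clone; compound 25 µM added 3 hrs post-transfection. Lysates prepared 24 hrs later; viral proteins detected by Western blotting with anti-HIV-1 patient IgG (hyperimmune patient serum).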

[6] = test system: Human immunodeficiency virus 1; test: Antiviral activity against HIV1 transfected in human HeLa cells assessed as reduction of p24 viral protein synthesis at 25 uM; format: functional, organism-based; procedure, shortened: as §2
[7] = test system: Human immunodeficiency virus 1; test: Inhibition of macrophage tropic HIV1 AD8 replication in monocyte-derived macrophages assessed as reduction in reverse transcriptase at 25 uM after 5 days by Western blotting; format: functional, organism-based
Procedure, shortened: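 Monocyte-derived macrophages from elutriated blood monocytes cultured 5–7 days in RPMI-1640 with 10% pooled human AB serum and M-CSF, then infected with 10^5 RT counts of M-tropic HIV-1 AD8 and treated with compound. Supernatants collected every 3 days for RT activity and p24 ELISA; three repeats.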

[8] = test system: Human immunodeficiency virus 1; test: Inhibition of macrophage tropic HIV1 AD8 replication in monocyte-derived macrophages p24 capsid protein level at 25 uM after 5 days by ELISA; format: functional, organism-based
Procedure, shortened: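 Elutriated blood monocytes cultured 5–7 days in RPMI-1640 with 10% pooled human AB serum and M-CSF to give macrophages. Infected on day 5 with 100,000 RT counts of HIV-1 AD8 (stock from HeLa transfection) and treated with compound. Supernatants collected every 3 days for p24 ELISA. Three repeats.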

[9] = test system: Mus musculus; test: Toxicity in BALB/c mouse assessed as tissue necrosis at 0.2 to 200 uM, ip administered […] relative to control; format: organism-based; settings: in vivo, 840 h
Procedure, shortened: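 BALB/c mice, 8–10 weeks old, groups of 4, injected intraperitoneally twice weekly for 4 weeks with boluses calculated to give body distributions of 0.2, 2, 20 and 200 µM. Controls received saline or DMSO. Mice monitored 5 weeks in total, tail-vein blood weekly, then necropsy and multi-organ histology.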

[10] = test system: MT4; test: Cytotoxicity against human MT4 cells at 1 to 100 uM after 6 days by colorimetric assay relative to control; format: cell-based; settings: mt4, 144 h
Procedure, shortened: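 MT4 cells (4 × 10^6 in 2 ml, RPMI + 10% FBS) incubated with 1, 10 or 100 µM compound over 6 days; half the medium replaced every 2 days with fresh drug-containing medium. At each harvest 100 µl suspension incubated 2 hrs with WST-8, absorbance at 450 nm, compared with untreated cells.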

ATP-dependent RNA helicase DDX3X (Homo sapiens), sequence (O00571 2-662 limits assumed): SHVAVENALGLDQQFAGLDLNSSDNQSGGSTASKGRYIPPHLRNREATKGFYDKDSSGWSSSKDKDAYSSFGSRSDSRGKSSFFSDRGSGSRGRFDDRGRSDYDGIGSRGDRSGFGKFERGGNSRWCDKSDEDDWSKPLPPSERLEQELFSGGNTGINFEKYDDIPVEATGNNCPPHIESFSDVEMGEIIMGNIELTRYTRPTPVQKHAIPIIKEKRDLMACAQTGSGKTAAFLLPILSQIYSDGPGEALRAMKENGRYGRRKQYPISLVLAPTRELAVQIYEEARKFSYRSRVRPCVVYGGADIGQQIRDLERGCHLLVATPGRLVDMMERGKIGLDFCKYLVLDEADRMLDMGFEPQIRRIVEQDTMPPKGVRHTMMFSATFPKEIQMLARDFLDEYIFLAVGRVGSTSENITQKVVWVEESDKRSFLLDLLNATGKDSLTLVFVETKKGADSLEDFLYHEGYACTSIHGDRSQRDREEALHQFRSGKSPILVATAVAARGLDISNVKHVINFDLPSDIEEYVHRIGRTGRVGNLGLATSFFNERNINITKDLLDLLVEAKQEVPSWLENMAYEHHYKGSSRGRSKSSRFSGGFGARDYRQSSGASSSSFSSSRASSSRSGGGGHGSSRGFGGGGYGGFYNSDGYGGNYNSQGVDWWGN

SMILES	Activity [1]	Activity [2]	Activity [3]	Activity [4]	Activity [5]	Activity [6]	Activity [7]	Activity [8]	Activity [9]	Activity [10]
CCCCCCCCCCCCCCCCCCNc1nc(=O)c2ncn([C@@H]3O[C@H](CO)[C@@H](O)[C@H]3O)c2c(=O)[nH]1	Active	Active	Active	Active	Active	Active	Active	Active	Non-toxic	Non-toxic
CCCCCCCCCCCCCCCCCCNc1nc(=O)c2c(ncn2[C@@H]2C[C@@H](O)[C@H](CO)O2)c(=O)[nH]1	Active	Active	Active	Active	Active	Active	Active	Active	Non-toxic	Non-toxic

— ChEMBL document CHEMBL1156627, “Ring expanded nucleoside analogues inhibit RNA helicase and intracellular human immunodeficiency virus type 1 replication” (J Med Chem, 2008)
